Results from ChEMBL document CHEMBL1141183, “Development of potent mu-opioid receptor ligands using unique tyrosine analogues of endomorphin-2” (J Med Chem, 2005).
Active and inactive are the calls of the source. The calls are words filed in the database; no cut-off is given here.

Assays:
Mu-type opioid receptor [1] = target: Mu-type opioid receptor (Rattus norvegicus, UniProt P33535); assay: Inhibition of [3H]DAMGO binding to mu-Opioid receptor
Summary of the method: (§1)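 Synaptosomal membranes preincubated to remove endogenous opioids, washed, stored at -80 °C with protease inhibitor. μ sites labelled with [3H]DAMGO, δ with [3H]DPDPE; nonspecific binding set by 2 µM unlabelled peptide. Filtration on polyethylenimine-soaked GF/C filters, scintillation counting. Five to seven peptide doses in duplicate, several preparations. Ki by Cheng-Prusoff.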

[2] = target: Delta-type opioid receptor (Mus musculus, UniProt P32300); assay: In vitro inhibition of opioid receptor delta using mouse vas deferens; type: tissue-based
[3] = target: Delta-type opioid receptor (Rattus norvegicus, UniProt P33533); assay: Inhibition of [3H]DPDPE binding to delta-Opioid receptor; summary of the method: as §1
Mu-type opioid receptor [4] = target: Mu-type opioid receptor (Cavia porcellus, UniProt P97266); assay: In vitro inhibition of opioid receptor mu using isolated guinea pig ileum; type: tissue-based
Summary of the method: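 Myenteric plexus longitudinal muscle strips (2-3 cm) from small intestine of male Hartley guinea pigs, in organ bath with physiological salt buffer, pH 7.5, for μ-receptor agonism.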

[5] = target: Opioid receptors; mu & delta (Rattus norvegicus) (UniProt P33533+P33535); assay: Relative binding to delta and mu Opioid receptors (ratio of Ki); type: protein assay
Mus musculus = organism: Mus musculus; assay: Inhibition of electrically evoked contraction in mice by tail flick method; nd=None detected; type: functional, organism-based

Mu-type opioid receptor (Rattus norvegicus, UniProt P33535), sequence (P33535 whole entry): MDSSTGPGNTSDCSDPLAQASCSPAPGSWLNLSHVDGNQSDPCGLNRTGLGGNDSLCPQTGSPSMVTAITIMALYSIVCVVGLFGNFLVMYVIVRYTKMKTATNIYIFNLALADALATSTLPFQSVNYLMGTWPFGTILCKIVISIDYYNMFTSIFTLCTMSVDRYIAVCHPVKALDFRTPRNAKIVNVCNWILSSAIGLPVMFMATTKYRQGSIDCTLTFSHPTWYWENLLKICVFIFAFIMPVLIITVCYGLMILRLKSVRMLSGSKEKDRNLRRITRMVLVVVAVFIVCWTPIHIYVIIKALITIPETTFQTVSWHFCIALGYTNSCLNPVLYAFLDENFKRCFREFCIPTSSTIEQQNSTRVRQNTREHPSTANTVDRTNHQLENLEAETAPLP
Delta-type opioid receptor (Rattus norvegicus, UniProt P33533), sequence (P33533 whole entry): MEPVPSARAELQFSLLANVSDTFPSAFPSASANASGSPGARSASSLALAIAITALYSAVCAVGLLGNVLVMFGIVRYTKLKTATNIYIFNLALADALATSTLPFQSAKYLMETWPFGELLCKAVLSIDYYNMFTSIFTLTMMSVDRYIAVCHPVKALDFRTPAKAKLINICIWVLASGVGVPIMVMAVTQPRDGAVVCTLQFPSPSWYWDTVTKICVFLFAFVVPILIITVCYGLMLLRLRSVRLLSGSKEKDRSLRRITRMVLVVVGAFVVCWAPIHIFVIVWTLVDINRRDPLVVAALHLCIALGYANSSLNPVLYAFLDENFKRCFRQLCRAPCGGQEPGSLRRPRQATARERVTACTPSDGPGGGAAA
Opioid receptors; mu & delta (Rattus norvegicus), sequence (P33533 whole entry, looked up): as the sequence (P33533 whole entry) above
Opioid receptors; mu & delta (Rattus norvegicus), sequence (P33535 whole entry, looked up): as the sequence (P33535 whole entry) above
Mu-type opioid receptor (Cavia porcellus, UniProt P97266), sequence (P97266 whole entry): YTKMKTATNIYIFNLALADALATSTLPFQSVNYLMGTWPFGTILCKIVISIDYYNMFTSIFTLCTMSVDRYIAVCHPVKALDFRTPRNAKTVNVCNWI
Delta-type opioid receptor (Mus musculus, UniProt P32300), sequence (P32300 whole entry): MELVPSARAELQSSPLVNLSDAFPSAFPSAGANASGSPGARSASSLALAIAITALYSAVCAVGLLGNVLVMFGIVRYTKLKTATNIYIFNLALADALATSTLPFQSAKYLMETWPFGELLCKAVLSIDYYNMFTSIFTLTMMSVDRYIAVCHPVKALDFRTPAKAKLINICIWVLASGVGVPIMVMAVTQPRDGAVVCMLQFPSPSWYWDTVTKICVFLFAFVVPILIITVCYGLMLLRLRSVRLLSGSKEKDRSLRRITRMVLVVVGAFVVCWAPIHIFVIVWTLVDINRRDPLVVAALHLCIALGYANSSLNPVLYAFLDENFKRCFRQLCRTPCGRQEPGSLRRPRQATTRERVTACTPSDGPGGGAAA

| SMILES | Ki (Mu-type opioid receptor [1]) [nM] | IC50 [2] [nM] | Ki [3] [nM] | IC50 (Mu-type opioid receptor [4]) [nM] | Ratio [5] | inhibition (Mus musculus) |
| --- | --- | --- | --- | --- | --- | --- |
| Cc1cc(O)cc(C(C)C)c1C[C@H](N)C(=O)N1CCC[C@H]1C(=O)N[C@@H](Cc1ccccc1)C(=O)N[C@@H](Cc1ccccc1)C(N)=O | 0.15 | 601 | 190 | 10.6 | 1270 | – |
| Cc1cc(O)c(C)c(C)c1C[C@H](N)C(=O)N1CCC[C@H]1C(=O)N[C@@H](Cc1ccccc1)C(=O)N[C@@H](Cc1ccccc1)C(N)=O | 0.111 | 46.4 | 593 | 2.31 | 5350 | – |
| CCc1cc(O)cc(C)c1C[C@H](N)C(=O)N1CCC[C@H]1C(=O)N[C@@H](Cc1ccccc1)C(=O)N[C@@H](Cc1ccccc1)C(N)=O | 0.063 | 1.08 | 55.7 | 0.623 | 884 | – |
| Cc1cc(O)ccc1C[C@H](N)C(=O)N1CCC[C@H]1C(=O)N[C@@H](Cc1ccccc1)C(=O)N[C@@H](Cc1ccccc1)C(N)=O | 0.132 | 28.7 | 529 | 0.924 | 4000 | – |
| CCc1cc(O)cc(CC)c1C[C@H](N)C(=O)N1CCC[C@H]1C(=O)N[C@@H](Cc1ccccc1)C(=O)N[C@@H](Cc1ccccc1)C(N)=O | 0.084 | 47.1 | 69.7 | 0.903 | 830 | – |
| CC(C)c1cc(O)cc(C(C)C)c1C[C@H](N)C(=O)N1CCC[C@H]1C(=O)N[C@@H](Cc1ccccc1)C(=O)N[C@@H](Cc1ccccc1)C(N)=O | 2.29 | > 10000 | 105 | 299 | 46 | inactive |
